Laboratory results reported in ChEMBL document CHEMBL1268935, “3-O-arylmethylgalangin, a novel isostere for anti-HCV 1,3-diketoacids (DKAs)” (Bioorg Med Chem, 2010).
pEC50, pIC50: −log10 of the molar value. Each block holds one compound with its values, some of them ahead of it.

Key:
[1] = test system: Hepatitis C virus; test: Antiviral activity against HCV genotype 1 harboring luc-ubi-neo fusion gene infected in human Huh7 cells assessed as inhibition of viral RNA replication after 4 days by luciferase assay; type: functional, organism-based, Hepacivirus hominis; details: genotype 1, Huh-7, 96 h
Procedure, shortened: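 Huh-5-2 cells (Huh-7 carrying a subgenomic genotype 1 HCV replicon with luc-ubi-neo fusion gene) were seeded at 5 × 10³/well in complete DMEM with G418 and held 24 h at 37 °C, 5% CO₂. Medium was refreshed with G418 and compounds added from DMSO stock, then incubated 4 days at 37 °C. Luciferase was read out, and EC₅₀ was taken as 50% inhibition of replicon RNA replication. Interferon α-2b at 10,000 units/well served as reference.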

[2] = Inhibition of HCV recombinant NS5B polymerase using [alpha32p]GTP after 30 mins by scintillation counting; parameters: species or system Hepacivirus hominis
Procedure, shortened: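 Recombinant NS5B primer/template-directed transcription in 30 mM Tris–HCl pH 7.2; compounds at various concentrations from 10% DMSO–water stocks, final DMSO 1%; stopped with 33 mM EDTA; products captured on DEAE filters, washed with 5% dibasic sodium phosphate, scintillation counted. IC50 estimated from primary cpm data, triplicate.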

[3] = Cytotoxicity against human HuH5.2 cells after 3 days by WST-1 assay; type: cell-based, Huh-5-2
Procedure, shortened: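 Huh-7-derived Huh-5-2 cells carrying subgenomic genotype 1 HCV replicon (luc-ubi-neo); 5 × 10³ cells/well seeded in complete DMEM with G418; serial compound dilutions in DMEM without G418 added 24 h after seeding; proliferation 3 days at 37 °C; cell number by WST-1. CC50 = concentration reducing cell proliferation by 50%.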

[4] = Selectivity index, ratio of CC50 for human HuH5.2 cells to EC50 for HCV genotype 1 harboring luc-ubi-neo fusion gene
Procedure, shortened: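 SI is CC₅₀/EC₅₀, both measured in Huh-5-2 replicon cells seeded at 5 × 10³/well. For CC₅₀, serial dilutions in complete DMEM without G418 were added 24 h after seeding, cells grew 3 days at 37 °C, and cell number was read by WST-1. EC₅₀ came from the 4-day replicon luciferase assay run with G418.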

SMILES: O=c1c(OCc2ccccc2Br)c(-c2ccccc2)oc2cc(O)cc(O)c12
pEC50 [1]: 5.05 | pIC50 [2]: 4.98 | CC50 at 72 h [3]: 12 µM | Ratio CC50/EC50 [4]: 1.3

pIC50 [2]: 6.46
SMILES: N#CCCCOc1ccccc1C(=O)/C=C(\O)C(=O)O

SMILES: O=c1c(OCc2cccc(Cl)c2)c(-c2ccccc2)oc2cc(O)cc(O)c12
pEC50 [1]: 4.60 | pIC50 [2]: 7.00 | CC50 at 72 h [3]: 46 µM | Ratio CC50/EC50 [4]: 1.8

SMILES: O=c1c(OCc2cccc(Br)c2)c(-c2ccccc2)oc2cc(O)cc(O)c12
pEC50 [1]: 4.74 | pIC50 [2]: 5.34 | CC50 at 72 h [3]: 15 µM | Ratio CC50/EC50 [4]: 0.8

SMILES: N#Cc1cccc(COc2c(-c3ccccc3)oc3cc(O)cc(O)c3c2=O)c1
pEC50 [1]: 4.44 | pIC50 [2]: 6.70 | CC50 at 72 h [3]: 21 µM | Ratio CC50/EC50 [4]: 0.6

SMILES: O=c1c(OCc2cccc([N+](=O)[O-])c2)c(-c2ccccc2)oc2cc(O)cc(O)c12
pEC50 [1]: 5.30 | pIC50 [2]: 5.19 | CC50 at 72 h [3]: 31 µM | Ratio CC50/EC50 [4]: 6.2

SMILES: Cc1cccc(COc2c(-c3ccccc3)oc3cc(O)cc(O)c3c2=O)c1
pEC50 [1]: 4.55 | pIC50 [2]: 4.52 | CC50 at 72 h [3]: 29 µM | Ratio CC50/EC50 [4]: 1

SMILES: COc1cccc(COc2c(-c3ccccc3)oc3cc(O)cc(O)c3c2=O)c1
pEC50 [1]: 4.66 | pIC50 [2]: 4.68 | CC50 at 72 h [3]: 28 µM

SMILES: O=c1c(OCc2ccc(Cl)cc2)c(-c2ccccc2)oc2cc(O)cc(O)c12
pEC50 [1]: 4.82 | pIC50 [2]: 6.52 | CC50 at 72 h [3]: 36 µM | Ratio CC50/EC50 [4]: 2.4

SMILES: O=c1c(OCc2ccc(Br)cc2)c(-c2ccccc2)oc2cc(O)cc(O)c12
pEC50 [1]: 4.92 | pIC50 [2]: 5.85 | CC50 at 72 h [3]: 2 µM | Ratio CC50/EC50 [4]: 0.2

SMILES: N#Cc1ccc(COc2c(-c3ccccc3)oc3cc(O)cc(O)c3c2=O)cc1
pEC50 [1]: 5.00 | pIC50 [2]: 5.89 | CC50 at 72 h [3]: 48 µM | Ratio CC50/EC50 [4]: 4.8

SMILES: O=c1c(OCc2ccc([N+](=O)[O-])cc2)c(-c2ccccc2)oc2cc(O)cc(O)c12
pEC50 [1]: 5.15 | pIC50 [2]: < 4.30 | CC50 at 72 h [3]: 40 µM | Ratio CC50/EC50 [4]: 5.7

SMILES: Cc1ccc(COc2c(-c3ccccc3)oc3cc(O)cc(O)c3c2=O)cc1
pEC50 [1]: 4.85 | pIC50 [2]: 4.34 | CC50 at 72 h [3]: 40 µM | Ratio CC50/EC50 [4]: 2.9

SMILES: COc1ccc(COc2c(-c3ccccc3)oc3cc(O)cc(O)c3c2=O)cc1
pEC50 [1]: 5.00 | pIC50 [2]: 4.53 | CC50 at 72 h [3]: 57 µM | Ratio CC50/EC50 [4]: 5.7

SMILES: O=c1c(OCc2ccccc2Cl)c(-c2ccccc2)oc2cc(O)cc(O)c12
pEC50 [1]: 4.42 | pIC50 [2]: < 4.30 | CC50 at 72 h [3]: > 100 µM

SMILES: N#Cc1ccccc1COc1c(-c2ccccc2)oc2cc(O)cc(O)c2c1=O
pEC50 [1]: 5.30 | pIC50 [2]: 4.96 | CC50 at 72 h [3]: > 100 µM

SMILES: O=c1c(OCc2ccccc2[N+](=O)[O-])c(-c2ccccc2)oc2cc(O)cc(O)c12
pEC50 [1]: 4.92 | pIC50 [2]: < 4.30 | CC50 at 72 h [3]: 51 µM | Ratio CC50/EC50 [4]: 4.3

SMILES: Cc1ccccc1COc1c(-c2ccccc2)oc2cc(O)cc(O)c2c1=O
pEC50 [1]: 4.47 | pIC50 [2]: 5.14 | CC50 at 72 h [3]: 55 µM | Ratio CC50/EC50 [4]: 1.6

SMILES: COc1ccccc1COc1c(-c2ccccc2)oc2cc(O)cc(O)c2c1=O
pEC50 [1]: 4.55 | pIC50 [2]: < 4.30 | CC50 at 72 h [3]: 53 µM | Ratio CC50/EC50 [4]: 1.9
